# Screening data: PubChem BioAssay, SRMLSC
# HCT116 bCat-KO: primary screen for growth suppressors in beta-catenin knockout HCT116 cells (colon tumor, human). 140,000 tested, 1.5% active. viability, % at 10 µM. HCT116 beta-catenin knockout viability, CellTiter-Glo, 60 h; stronger effect = lower value;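 active = viability at or under a set limit, the compound median less 4 SD, cut at about 6% in these data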;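 note: 0% = Hyamine 1622 control at 20 µM and 100% = untreated cell control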
# HUVEC inhibit: inhibitors of HUVEC proliferation, primary screen, cell-based, 384-well; CellTiter-Glo luminescence, 72 h; stronger effect = lower value; viability, % at 10 µM (by protocol); 86,000 tested, 1.1% active; AID 648, 2007;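 active = viability at or below 30%; inactive = viability above 30%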;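 note: 100% = median luminescence of DMSO-only cell control wells on each plate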
# Fibroblast inh: antiproliferative effect on LL 47 fibroblasts – human, LL 47 cells, CellTiter-Glo luminescence, primary screen | AID 719, 2007 | 85,000 tested, 1.1% active | viability, % at 10 µM | LL 47 human lung fibroblast viability, ATP luminescence; stronger effect = lower value;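 active = viability at or below 50% in the single dose screen; inactive = viability above 50%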;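 note: compound exposure lasted 72 h before the ATP readout; 100% = median luminescence of untreated cell-only wells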
#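 Test system: LL 47 human lung fibroblasts; Quantity: 1,150 cells/well; Buffer or medium: IMEM plus 15% FBS; Dosing: tenfold compound dosing solution, DMSO at 0.1%; Timing: overnight cell rest, 72 h compound treatment at 37 °C; Detection: ATP-based CellTiter-Glo luminescent readout; Read-out basis: viability percentage against median untreated-cell control; Controls: cell-only wells, no compound.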
# PTEN del growth: growth suppression of PTEN-null HCT116, primary screen, cell-based, CellTiter-Glo. HCT116 PTEN-null viability, 60 h; stronger effect = lower value. viability, % at 10 µM. 140,000 tested, 1.2% active;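 active = viability at or below a set limit, 4 SD under the median of all tested compounds, cut at about 3.7% in these data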;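 note: PTEN knockout HCT116 line with beta catenin targeted HCT116 as companion control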
# H69AR growth 86K: proliferation blockers of H69AR lung cancer cells, primary screen, cell-based, human, 86K library; 85,000 tested, 6% active; viability, % at 10 µM; H69AR lung tumor viability, ATP luminescence, 72 h; stronger effect = lower value;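 active = viability at or below 40%; inactive = viability above 40%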;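 note: multidrug resistant small cell line overexpressing MRP-1 efflux transporter; 100% = mean luminescence of untreated control wells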
# * hit, by the source's call; / = no result given. Many of the other results were omitted from the sample, so hits are more common in it than they were.
SMILES,HCT116 bCat-KO,HUVEC inhibit,Fibroblast inh,PTEN del growth,H69AR growth 86K
Cc1ccc(S(=O)(=O)N2CCC(=O)N(CCOC(=O)Nc3ccc(C)c(C)c3)CC2)cc1,77,/,/,84,/
CSc1c(CC(=O)Nc2ccc(F)cc2)n(Cc2ccccc2)c2ccccc12,78,/,/,73,/
Cn1c(=O)cc(OCC(=O)NCCCN2CCN(c3cccc(Cl)c3)CC2)c2ccccc21,13,75,82,16,49
O=c1[nH]c(=O)n([C@H]2C[C@H](O)[C@@H](CO)O2)cc1F,45,62,80,36,15*
CCCSc1cc(NCCOC(C)=O)c([N+](=O)[O-])c2nonc12,91,/,/,89,/
O=[N+]([O-])c1ccc(/C=N/Nc2nc(-c3ccccc3)c3cc(Br)ccc3n2)o1,1.7*,/,/,1.4*,/
COc1ccc2cc(C(c3nnnn3Cc3ccc(F)cc3)N3CCCCCC3)c(=O)[nH]c2c1 (centres undefined),95,92,98,99,37*
O=C(CSc1nnc(-c2cccc(S(=O)(=O)N3CCCCC3)c2)o1)NCCC1=CCCCC1,100,80,108,82,61
O=C(NCC1CCCO1)c1ccccc1 (centres undefined),95,99,105,104,91
Nc1c(S(=O)(=O)c2cccc(Cl)c2)c2nc3ccccc3nc2n1/N=C/c1ccc(O)c(O)c1,1.1*,6.0*,14*,1.5*,1.3*
COc1cc(OC)c(OC)cc1/C=C/C(=O)c1ccc(NS(=O)(=O)c2ccc(C)cc2)cc1,33,/,/,30,/
COC(=O)c1ccc(C)c(NS(=O)(=O)c2ccc3c(c2)OCCO3)c1,21,47,60,18,30*
Cc1cccc2cc(C(c3nnnn3Cc3ccccc3)N3CCCc4ccccc43)c(=O)[nH]c12 (centres undefined),1.8*,/,/,2.7*,/
O=C(Nc1ccc(Cl)c(Cl)c1)C1CC(=O)N(c2ccc(Br)cc2)C1 (centres undefined),38,54,103,44,9.0*
CC(Oc1ccc(Cl)cc1)C(=O)N/N=C/c1ccsc1 (centres undefined),92,/,/,93,/
COc1ccc(OC)c(-n2nnnc2SCC(=O)Nc2nc(C)c(C)s2)c1,76,78,97,72,20*
OC(CNCc1ccco1)Cn1c2ccc(Br)cc2c2cc(Br)ccc21 (centres undefined),2.1*,/,/,1.7*,/
COc1ccc(NC2CS(=O)(=O)CC2NCc2ccccc2)cc1 (centres undefined),82,93,103,94,103
Cn1cccc1C(=O)C(=O)Nc1cccc(Cl)c1Cl,75,/,/,74,/
COCCn1c(CNc2ccc(F)cc2)nnc1SCC(=O)Nc1ccc(OC)cc1OC,87,101,91,103,89
Cc1csc(Sc2ccc([N+](=O)[O-])cc2C(=O)OCC(=O)NC(=O)NC(C)(C)C)n1,81,/,/,89,/
O=C(COC(=O)CC1CCCC1)Nc1cc2c(cc1Cl)C(=O)c1ccccc1C2=O,68,32,79,79,19*
COc1ccccc1/C=c1\sc2nc(-c3ccco3)nn2c1=O,92,97,97,109,36*
CC(=O)NC1=NN(C(C)=O)C(C)(c2cccs2)S1 (centres undefined),18,76,57,22,28*
O=C(Cc1ccc(-n2c(=O)[nH]c3ccsc3c2=O)cc1)N1CCN(c2ccc(Cl)cc2)CC1,91,/,/,91,/
SMILES,HCT116 bCat-KO,HUVEC inhibit,Fibroblast inh,PTEN del growth,H69AR growth 86K
CCOC(=O)N1CC=C2C(C#N)=C(N)C(C#N)(C#N)[C@H](c3ccc(OCC)c(OCC)c3)[C@H]2C1,94,60,79,97,26*
COc1ccc(C(=O)Nc2cc(C)c3c(=O)oc4ccccc4c3n2)cc1,98,49,103,107,39*
Cc1ccc(-c2cc(-c3ccccc3)c(C#N)c(N)n2)o1,89,85,85,73,105
O=C(CSc1nc(-c2ccco2)cc(C(F)(F)F)n1)Nc1cccnc1,68,69,85,65,21*
C/C(=C\C(=O)c1ccncc1)Nc1ccccc1O,56,108,94,40,23*
Cc1ccc(-c2noc(CSc3nnc(Cc4ccccc4)n3-c3cccc(C)c3)n2)cc1,66,89,104,66,20*
Cc1sc2nc(SCC(=O)C(C)(C)C)n(Cc3ccco3)c(=O)c2c1C,15,64,49*,18,92
COc1cc2nc(NC(=O)c3ccccc3)[nH]c(=O)c2cc1OC,95,103,101,91,65
COc1ccc(CC(=O)n2nc(-c3ccc(Cl)cc3)nc2NCc2ccco2)cc1,67,75,81,70,30*
